Bioassay records from PubChem BioAssay.
A selection: hits, their analogues and other compounds. The true share with any hit is near 1.7%.
Scp1 inh: inhibitors of human Scp-1 phosphatase | Q9GZU7 | Recombinant Scp1, phosphopeptide, malachite green phosphate absorbance | inhibition, % at 20 µM | hit rate 0.88% among 340,000;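 active means inhibition above about 50% at 20 µM, limit read from the data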;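 further: plate controls were DMSO wells with enzyme for no effect and wells lacking enzyme for full effect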
Target sequence (Q9GZU7 76-261 limits assumed): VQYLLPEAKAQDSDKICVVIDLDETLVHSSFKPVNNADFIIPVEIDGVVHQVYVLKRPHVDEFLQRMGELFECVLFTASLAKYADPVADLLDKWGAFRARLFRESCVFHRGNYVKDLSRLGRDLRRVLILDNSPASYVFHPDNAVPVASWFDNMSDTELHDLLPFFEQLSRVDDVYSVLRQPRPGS
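Test system: SCP-1 phosphatase catalytic domain, residues 76-261; measured by: colorimetric phosphate reagent with accelerator and stabiliser, absorbance at 630 nm; timing: enzyme reaction 45 min at room temperature, colour 5 min, stabilisation 30 min; also added: Phosphorylated 17-residue peptide substrate; compound dosing: one concentration, 20 µM, with 1.0% DMSO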
STEP inh: blocks human striatal-enriched tyrosine phosphatase. P54829. recombinant STEP, OMFP fluorogenic substrate, fluorescence. inhibition, % at 20 µM. hit rate 0.25% among 360,000. AID 588621;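 active means inhibition at 20 µM, scaled per plate between control wells, above about 37%, limit read from the data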;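 further: 0% = DMSO with enzyme and substrate and 100% = substrate only without enzyme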
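Assay system: isolated STEP enzyme / Timing: 20 min at room temperature, dark / Doses: 20 µM, 1% DMSO / Technique: fluorescence intensity, excitation 480 nm, emission 540 nm / Reagent: fluorogenic phosphatase substrate OMFP at 25 µM final / Measure: percent inhibition scaled to no-enzyme and uninhibited-enzyme controls, plate-pattern corrected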
DNMT1 block: blocks human DNA methyltransferase DNMT1. DNMT1 molecular beacon, Hinp1I cleavage, fluorescence. inhibition (reported as % activation of signal), % at 10 µM. hit rate 0.83% among 360,000; in the data active means inhibition above about 50%
SUMO1-SIM PPI: alters human SUMO1 binding to SIM partners | SUMO1 binding to a labelled peptide, TR-FRET, 1 h | inhibition, % at 20 µM | hit rate 0.33% among 360,000; in the data active means inhibition above about 37%
Target sequence (P63165 whole entry, looked up): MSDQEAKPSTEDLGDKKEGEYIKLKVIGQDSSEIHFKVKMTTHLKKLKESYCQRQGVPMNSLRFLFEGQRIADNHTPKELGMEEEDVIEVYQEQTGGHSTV
LMPTP inh: blocks human LMPTP phosphatase | P24666 | recombinant LMPTP-A, OMFP fluorogenic substrate, fluorescence intensity | inhibition, % at 20 µM | hit rate 0.22% among 360,000 | AID 651560;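 active means compounds that cut the enzyme signal by at least half of the control window in the single-dose screen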;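 further: plate controls were DMSO wells with enzyme plus substrate for no effect and substrate without enzyme for full effect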
Target sequence (P24666 whole entry, looked up): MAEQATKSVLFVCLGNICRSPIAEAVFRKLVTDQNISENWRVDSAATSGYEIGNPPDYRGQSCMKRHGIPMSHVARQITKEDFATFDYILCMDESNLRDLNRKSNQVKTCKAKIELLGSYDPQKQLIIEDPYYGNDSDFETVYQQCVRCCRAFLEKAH
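Assay system: LMPTP-A, protein tyrosine phosphatase of low molecular weight / Medium: pH 6.0 Bis-Tris buffer with DTT and Triton X-100 / Schedule: 50 min enzyme reaction at room temperature, protected from light / Measured by: endpoint fluorescence intensity from OMFP dephosphorylation / Read-out basis: % inhibition relative to no-enzyme and uninhibited control wells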
An asterisk follows results filed as active; x = no result given; + = active, no number.

SMILES | Scp1 inh | STEP inh | DNMT1 block | SUMO1-SIM PPI | LMPTP inh
CC(C)CCN1CCC(n2nccc2NC(=O)C2CCOC2)CC1 (configuration not stated) | -8.6 | 2.9 | 2.2 | 10.2 | -1.1
CC1CCCC(C)N1C(=O)COC(=O)c1c[nH]c2ccccc12 (configuration not stated) | -10.2 | -3.3 | -1.3 | 1.1 | -0.8
COc1ccc(N2CCN(CCCn3cnc4c(SC)ncnc43)CC2)cc1 | x | 3.3 | -0.1 | 1.2 | -0.1
CCN1/C(=C2/SC(=S)NC2=O)Sc2ccccc21 | -1.7 | 1.0 | -0.9 | 5.5 | -0.8
Cc1csc2nc(O)c(C(=O)NCc3ccc4c(c3)OCO4)c(=O)n12 | -4.9 | 1.3 | -0.3 | 7.1 | 52.8*
N#CC1(NC(=O)COC(=O)c2cc(O)c3ccccc3c2O)CCCCC1 | 85.0* | 0.5 | -19.6 | -9.2 | 2.2
Cc1nc(S/C(=C/c2ccc(-c3cc(Cl)ccc3C)o2)C(=O)O)n[nH]1 | 17.4 | 2.7 | -1.9 | 69.0* | 3.0
CC(C)(C)c1cc(C(=O)O)n(Cc2ccc(Cl)cc2Cl)n1 | -12.8 | 1.2 | 2.8 | 48.6* | -0.2
CNS(=O)(=O)c1cccc(C(=O)OCCCOC(=O)c2cccc(S(=O)(=O)NC)c2)c1 | -7.1 | -1.9 | -0.6 | 2.0 | -0.6
O=C(CN1C(=O)/C(=C2\SC(=S)N(CCS(=O)(=O)O)C2=O)c2ccccc21)Nc1cccc(Br)c1 | 101.3* | 97.9* | 13.9 | 17.0 | 82.6*
O=C(NC1CC1)C1CCN(S(=O)(=O)c2cc(Cl)ccc2Cl)CC1 | -1.9 | 1.2 | 4.6 | -0.7 | 0.4
Cc1ccccc1CSCC(=O)NCCSc1ccccn1 | -8.6 | 1.5 | -1.0 | 48.9* | -0.6
CCC(=O)Nc1ccc(C(=O)COC(=O)c2nc3nccc(C)n3n2)cc1 | 71.8* | 5.4 | 109.5* | 24.9 | 46.2
O=C(NCc1ccco1)c1ccc(S(=O)(=O)N2CCOCC2)cc1 | 33.4 | 12.5 | 76.3* | 6.8 | 4.6
O=C(O)CN1C(=O)/C(=C/c2ccc(N3CCCCC3)o2)SC1=S | 45.4 | 31.9 | 18.1 | -11.7 | -0.4
COc1ccc(NC(=O)CSc2nnc(-c3ccco3)c(-c3ccco3)n2)cc1OC | 12.2 | -2.2 | -4.4 | -12.4 | 1.4
COC(=O)C1=C(COc2ccccc2)NC(=O)NC1c1ccc(Br)cc1 (configuration not stated) | 40.6 | -0.1 | -0.5 | 75.5* | 1.3
COc1cccc(N2CCN(C(=O)CN3C(=O)NC(C)(c4ccc5ccccc5c4)C3=O)CC2)c1 (configuration not stated) | -2.8 | -1.0 | -8.8 | 5.2 | 0.9
CC(=O)Nc1ccc(S(=O)(=O)NCCC(=O)NNC(=O)c2ccncc2)cc1 | -2.8 | 0.7 | 1.9 | 5.0 | 0.8
Cc1ccccc1Nc1nc(=O)c2cc([N+](=O)[O-])ccc2s1 | -8.7 | -1.0 | 1.0 | -17.4 | -0.5
CC(C)c1cccc(-c2csc(C(C)(O)c3ccncc3)n2)c1 (configuration not stated) | x | 1.2 | 3.8 | 2.4 | 26.7
O=C(COc1ccccc1[N+](=O)[O-])NCCCN1CCCC1=O | -5.7 | -1.4 | 3.7 | -4.3 | -1.0
Cc1ccc(C(=O)N/N=C/c2ccc([N+](=O)[O-])s2)cc1 | 104.1* | 23.5 | 3.1 | -19.3 | 47.5
Cc1cc(=O)oc2cc(OCC(=O)N/N=C/c3cc([N+](=O)[O-])ccc3O)ccc12 | 30.1 | 93.9* | 19.5 | 7.5 | 71.4*
CSC1=NSC2=NC(=O)/C(=C/c3coc4ccccc4c3=O)C(=N)N12 | -10.7 | -79.6 | -6.2 | 4.9 | -0.6
SMILES | Scp1 inh | STEP inh | DNMT1 block | SUMO1-SIM PPI | LMPTP inh
COC(=O)C1=C(C(=O)OC)C2C=CC1C1C(OC(C)=O)C(OC(C)=O)C21 (configuration not stated) | x | -1.1 | 3.3 | 9.8 | 0.3
CCNc1ccc2noc3c2c1C(=O)c1ccccc1-3 | 11.8 | -321.2 | 62.9* | -12.0 | -14.6
Cc1cccc(-c2nnc3n2N=C(c2ccc(Br)cc2)CS3)c1 | 39.4 | x | x | x | x
O=C1NN(c2ccccc2)C(=O)/C1=C\c1ccc(-c2cc([N+](=O)[O-])ccc2O)o1 | 87.3* | 46.1* | 23.3 | -1.0 | 84.1*
Nc1ccc(-c2c3ccc(=O)cc-3oc3cc(O)ccc23)cc1C(=O)O | 3.6 | -60.1 | + | -355.8 | 10.2
CCOC(=O)Nc1cc2c(c(N)n1)N=C(c1ccccc1)CN2 | 14.6 | -0.4 | 53.4* | -42.3 | 2.0
COc1ccccc1CNc1nc(Nc2cccc(-c3cnco3)c2)c2sccc2n1 | x | 2.8 | -32.0 | 0.9 | 51.0*
COC(=O)CN(C)C(=O)c1ccccc1OC1CCN(S(C)(=O)=O)CC1 | -7.7 | 1.4 | 1.0 | 0.8 | 1.4
O=C(NCCOc1ccccc1F)C1CCC(=O)N(CCc2cccc(F)c2)C1 (configuration not stated) | -1.7 | -3.8 | -1.8 | -4.0 | 1.6
O=C(CN1CCc2ccccc2C1)Nc1ccccc1C(=O)NC1CC1 | -6.8 | -1.9 | 2.2 | 0.8 | -0.7
CCN(CC(=O)Nc1ccccc1C(F)(F)F)C(=O)c1cc2c(s1)CCCCC2 | -4.8 | -1.1 | 0.8 | 0.3 | 0.6
CCOc1ccccc1NC(=O)CCc1nnc2ccc(N3CCC(C)CC3)nn12 | -4.8 | 1.1 | 98.4* | 4.0 | -1.6
O=C1NC[C@H](CCCCN2CCN(CCc3ccccc3)C(=O)C2=O)N(Cc2ccccc2)C1=O | x | x | x | -1.5 | -0.7
Cc1sc2nc3c(SC(C)C(=O)O)cc(C(=O)c4ccccc4O)cn3c(=O)c2c1C (configuration not stated) | -9.1 | 7.7 | -5.4 | 17.7 | 2.3
CCn1cc(C(=O)O)c(=O)c2cc(F)c(N3CCN(C(=O)Nc4ccccc4)CC3)cc21 | -9.7 | -0.6 | -1.6 | 10.2 | 51.2*
Cc1ccc(/C=C2\SC(=S)N(/N=C/c3cc([N+](=O)[O-])ccc3O)C2=O)o1 | 57.0* | 17.2 | 83.0* | 45.3* | 52.8*
CC1(C(=O)NCc2cccs2)Cc2c(-c3cccc(C(F)(F)F)c3)ccnc2O1 (configuration not stated) | x | -2.1 | -2.4 | 4.2 | 1.3
O=C(c1ccc(Cl)cc1)C1CCCN(Cc2cccn2-c2ccccn2)C1 (configuration not stated) | -2.1 | -1.9 | 0.9 | 0.8 | -0.9
O=C(COc1ccc(Cl)cc1Cl)Nc1ccc(-c2ccc(N3CCOCC3)nn2)cc1 | 3.3 | -0.8 | 1.6 | 55.5* | 10.8
COc1ccc(-c2cc(C(=O)Nc3cc(Br)ccc3O)no2)cc1 | -15.4 | 28.6 | 56.9* | -1.1 | 68.9*
COc1cc2c(cc1NC(=O)c1ccc(C)c([N+](=O)[O-])c1)oc1ccccc12 | -2.7 | 0.3 | 13.7 | -2.3 | -0.5
O=C(c1ccc(CSc2nc3ccncc3[nH]2)cc1)N1CCN(c2cccc(Cl)c2)CC1 | -9.2 | 6.0 | -10.2 | 9.1 | 65.7*
Cn1c(=O)c(NC2CCCCC2)c2c3c(cccc31)C(=O)c1ccccc1-2 | -6.0 | -143.2 | 42.2 | -19.8 | 0.5
Cc1ccc(C(=O)Nc2ccccc2N2CCOCC2)cc1S(=O)(=O)N1CCOCC1 | -3.6 | -1.7 | -8.2 | 4.8 | -0.4
Cc1ccc(NC(=O)N/C=C/c2ccco2)cc1C | -6.0 | 2.4 | 56.7* | 14.7 | 0.6
